From PMC6318406 (Asian Pacific Journal of Cancer Prevention : APJCP, 2018) come the findings set out here.

Entries after “also recorded” stand apart in the source; their conditions may differ. Marks after values point to notes of the source that are not given here.

Holding throughout (format): in vivo, rat
The test system of one series is lipocalin-2 (LCN-2). In words: Serum lipocalin-2. The following applies: HCC afflicted rats, 50 mg/kg b.wt orally daily for 5 weeks. The method in brief: (§1)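 Female Wistar rats, 170-200 g, 10/group. HCC induced by oral NDEA in 0.9% saline, 20 mg/kg five times weekly for 4 weeks, then 10 mg/kg five times weekly for 1 week. Saline-dosed healthy and untreated HCC groups. Overnight fast after the last dose. Retro-orbital blood drawn under ether and clotted 45 min at room temperature. Serum spun at 1,800 x g for 15 min at 4°C and stored at -20°C. Rat ELISA kits. Mean ± SE; ANOVA with Tukey test.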

In series [1] the test system is β-cell leukemia/lymphoma 2 (Bcl-2). Put plainly: Serum Bcl-2 by ELISA in NDEA-induced HCC rats. Conditions: HCC afflicted rats, 50 mg/kg b.wt orally daily for 5 weeks. The method in brief: as §1
A general note: ELISA stands for enzyme-linked immunosorbent assay.

A further series has as its system alpha-fetoprotein (AFP). Put plainly: Serum alpha-fetoprotein. The following applies: HCC afflicted rats, 50 mg/kg b.wt orally daily for 5 weeks; mean ± SE. In short, it runs like this:
as §1

The nature of series [2]: Oral pharmacokinetic study in normal rats.
Series [3] relates to hepatocellular carcinoma (HCC) afflicted rats. Put plainly: Histological examination of liver tissue sections. Conditions: 50 mg/kg b.wt orally daily for 5 weeks, H and E stain.
Series [4] in a line: Oral pharmacokinetic study in HCC-induced rats. Conditions: serum. In short, it runs like this: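 HCC induced by oral NDEA (20 mg/kg five times weekly for 4 weeks, then 10 mg/kg for 1 week). Rats (n=6) were fasted 12 h, then given one oral 50 mg/kg dose of free or nanocomposite test compound. Serum was sampled 0.083–24 h, spiked with pyrogallol and extracted into ethyl acetate. Measured by C18 HPLC at 280 nm; non-compartmental analysis, ke from terminal log-linear slope, MRT = AUMC/AUC.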

A further series deals with pro-caspase 3. In words: Serum pro-caspase 3 by ELISA in NDEA-induced HCC rats. The following applies: HCC afflicted rats, 50 mg/kg b.wt orally daily for 5 weeks. In short, it runs like this: as §1
Another series has as its system endoglin (ENG). In words: Serum endoglin. The following applies: HCC afflicted rats, 50 mg/kg b.wt orally daily for 5 weeks; mean ± SE. The method in brief: as §1
The test system of series [5] is heat shock protein-70 (HSP-70). Put plainly: Serum heat shock protein-70. Conditions: HCC afflicted rats, 50 mg/kg b.wt orally daily for 5 weeks; mean ± SE. In short, it runs like this:
as §1

[6] abbreviates: normal rats, single dose 50 mg/kg p.o., serum.
[7] abbreviates: normal rats, single dose 50 mg/kg p.o., serum, 50 mg/kg.

In general, MRT refers to the average time that molecules of a dose stay in the body. By AUC(0-inf) is commonly meant the area under the concentration-time curve extrapolated to infinity. What is called AUC(0-t) is exposure summed from dosing to a finite time, without extrapolation to infinity. A word on the Tmax: it is the time from dosing to the highest level. One may read the half-life as the time needed for the level to fall by half in the phase considered. Read a high half-life as slow loss. As a reminder, the Cmax is the maximum level reached in the sampled fluid or tissue.

Regarding `O=C(O)c1cc(O)c(O)c(O)c1` [GA, 3,4,5-trihydroxy benzoic acid], the “Change in serum LCN-2 with respect to the HCC group” value in the series with lipocalin-2 (LCN-2) is on record as -34.8%. Besides, in series [1], the “Change in serum Bcl-2 with respect to the HCC group” value is recorded as -32.9%. The “Serum AFP” value in the series on alpha-fetoprotein (AFP) is recorded as 41.19 ± 0.83^b ng/ml. In [2] (setting [6]), the AUMC turned out to be 2.03 ± 0.44 µg·mL/h and the AUMC last worked out at 1.3 ± 0.13 µg·mL/h. In addition, in series [2] (normal rats, single dose 50 mg/kg p.o., serum concentration-time profile), the Duration of action entry is on record as “approximately 1 hr”. Besides, in [2] (setting [7]), the C max came to 1570 ± 108 ng/mL and the MRT came out at 1.063 ± 0.155 h. In series [2] (rat, serum, po, 50 mg/kg), the AUC(0-inf) is 1890 ± 130 ng·h/mL, the AUC(0-t) was determined as 1640 ± 45 ng·h/mL, the Tmax is 0.46 ± 0.085 h and the half-life was 0.62 ± 0.09 h. The molecule also showed a Cmax in series [2] (rat, serum, po, 50 mg/kg, C max, normal rats, single dose 50 mg/kg p.o.) of 1590 ng/mL. In series [2] (rat, serum, po, 50 mg/kg, MRT, normal rats, single dose 50 mg/kg p.o.), this molecule showed an MRT of 1.06 h. In addition, in series [3], the “Histopathological findings in liver tissue section” value was “markedly recovered the anaplastic changes in the rat liver tissues; also recorded: congestion in the portal vein, multiple newly formed bile ducts and inflammatory cells infiltration in between at the portal area; also recorded: focal aggregations of mononuclear leucocytes inflammatory cells were detected in the hepatic parenchyma”. This molecule also gave an AUMC last in series [4] (HCC-afflicted rats, single dose 50 mg/kg p.o.) of 1.55 ± 0.014 µg·mL/h. In [4] (rat, po, 50 mg/kg), the AUC(0-inf) was found to be 1670 ± 40 ng·h/mL, the area under the curve AUC(0-t) was 1340 ± 194 ng·h/mL, the MRT stood at 1.43 ± 0.34 h and the half-life is 1.4 ± 0.32 h. For the same molecule, the “Change in serum pro-caspase 3 with respect to the HCC group” value in the series with pro-caspase 3 is recorded as -60.5%. In addition, the “Serum ENG” value in the series with endoglin (ENG) is reported as 4.16 ± 0.14^b ng/ml. The “Serum HSP-70” value in [5] was 43.56 ± 0.8426^b ng/ L.
